Here are results for 23 molecules from BindingDB's records for doi:10.1016/j.ejmech.2017.02.062 (Padmashri Vikhe Patil College of Arts, 2017).

pIC50: −log10 of the molar value.

The target in the first experiment is T1, Retinoblastoma-associated protein (Homo sapiens, UniProt P06400).
T1 sequence (P06400 whole entry): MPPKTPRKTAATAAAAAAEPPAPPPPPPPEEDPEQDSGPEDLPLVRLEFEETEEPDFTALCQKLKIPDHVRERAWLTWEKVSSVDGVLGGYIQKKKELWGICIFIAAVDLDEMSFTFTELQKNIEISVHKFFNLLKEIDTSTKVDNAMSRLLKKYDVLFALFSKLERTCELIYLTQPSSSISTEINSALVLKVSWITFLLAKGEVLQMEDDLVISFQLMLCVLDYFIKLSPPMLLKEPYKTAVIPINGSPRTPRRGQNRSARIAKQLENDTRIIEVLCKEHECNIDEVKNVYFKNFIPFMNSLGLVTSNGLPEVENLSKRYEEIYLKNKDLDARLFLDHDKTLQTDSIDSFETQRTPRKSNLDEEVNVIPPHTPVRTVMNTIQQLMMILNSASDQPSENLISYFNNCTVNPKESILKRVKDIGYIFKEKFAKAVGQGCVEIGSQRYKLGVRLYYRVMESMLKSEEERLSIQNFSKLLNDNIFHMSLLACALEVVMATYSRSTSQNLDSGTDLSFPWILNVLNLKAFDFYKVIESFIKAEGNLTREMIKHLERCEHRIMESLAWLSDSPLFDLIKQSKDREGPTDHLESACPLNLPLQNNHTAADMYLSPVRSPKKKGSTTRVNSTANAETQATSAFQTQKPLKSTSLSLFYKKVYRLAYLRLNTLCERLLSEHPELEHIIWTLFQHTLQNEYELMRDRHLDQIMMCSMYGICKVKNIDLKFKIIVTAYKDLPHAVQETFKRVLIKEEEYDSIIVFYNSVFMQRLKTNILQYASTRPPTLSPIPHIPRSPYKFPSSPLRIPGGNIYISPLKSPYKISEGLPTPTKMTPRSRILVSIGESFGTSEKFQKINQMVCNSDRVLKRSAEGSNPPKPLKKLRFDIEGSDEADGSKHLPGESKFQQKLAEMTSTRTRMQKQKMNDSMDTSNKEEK
Briefly: Inhibition of retinoblastoma protein phosphorylation in human MDA-MB-231 cells after 16 hrs by Hoechst 33342 staining based fluorescence assay. An outline of the steps: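 Fixation in 3.7% formaldehyde, 0.1% Triton X permeabilization, anti-pRb primary with Dylight 549 secondary; nuclei counterstained with Hoechst 33342; high-content imaging on ArrayScan reader.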
Take `CC1CCC(NC2CCCc3c2[nH]c2ccccc32)C1` (stereo not drawn): the negative-log IC50 (pIC50) was 4.82.

The target of a further experiment is T1, Retinoblastoma-associated protein. Description: ChEBML_1684306.
Molecule `c1ccc2c3c([nH]c2c1)C(NC1CCCCC1)CCC3` (stereo not drawn) showed a negative-log IC50 (pIC50) of 4.82. Turning to `c1ccc2c3c([nH]c2c1)C(NC1CCCC1)CCC3` (stereo not drawn), the pIC50 is 5.00.

For the molecule `O=S(=O)(NC1CCCc2c1[nH]c1ccccc21)c1ccc(F)cc1` (stereo not drawn), the negative logarithm of the IC50 (pIC50) was 5.04. Turning to `N#Cc1ccc(S(=O)(=O)NC2CCCc3c2[nH]c2ccccc32)cc1` (stereo not drawn), the pIC50 was < 4.00. In the case of `c1ccc2c3c([nH]c2c1)CC(NC1CCCC1)CC3` (stereo not drawn), the negative-log IC50 (pIC50) is 5.00. Consider `CC1CCC(NC2CCc3c([nH]c4ccccc34)C2)C1` (stereo not drawn), for which the pIC50 is 4.76. Still for that read-out and setting: to `c1ccc2c3c([nH]c2c1)CC(NC1CCOCC1)CC3` (stereo not drawn) belongs < 4.00; to `O=S(=O)(NC1CCc2c([nH]c3ccccc23)C1)c1ccc(F)cc1` (stereo not drawn), 5.02; to `N#Cc1ccc(S(=O)(=O)NC2CCc3c([nH]c4ccccc34)C2)cc1` (stereo not drawn), < 4.00.

For the molecule `COc1cccc(C(=O)NC2CCc3c([nH]c4ccccc34)C2)c1` (stereo not drawn), the pIC50 is < 4.00.

Take `O=C(NC1CCc2c([nH]c3ccccc23)C1)c1ccccc1F` (stereo not drawn): the pIC50 is < 4.00. The molecule `c1ccc(CNC2CCc3c([nH]c4ccccc34)C2)cc1` (stereo not drawn) had a pIC50 of 5.16.

With `Cc1ccc2[nH]c3c(c2c1)CCC(NC1CCC(C)C1)C3` (stereo not drawn), the negative-log IC50 (pIC50) is 5.70. The same measure, in the same setting: to `Cc1ccc2[nH]c3c(c2c1)CCC(NCc1ccccc1)C3` (stereo not drawn) belongs 5.66; to `CC1CCC(NC2CCCc3c2[nH]c2ccc([N+](=O)[O-])cc32)C1` (stereo not drawn), 5.32. Molecule `Cc1ccc(CNC2CCc3c(n(C)c4ccccc34)C2)cc1` (stereo not drawn) showed a pIC50 of 5.46. On to `O=S(=O)(NC1CCCc2c1[nH]c1ccccc21)c1cccnc1` (stereo not drawn), for which the pIC50 is < 4.00. In turn, `c1ccc2c3c([nH]c2c1)CC(NC1CCCCC1)CC3` (stereo not drawn) had a pIC50 of 4.96. On the same count and under the same terms, in the case of `O=S(=O)(NC1CCc2c([nH]c3ccccc23)C1)c1cccnc1` (stereo not drawn) it was < 4.00; in that of `O=C(NC1CCc2c([nH]c3ccccc23)C1)c1cccc(F)c1` (stereo not drawn), 4.00.

As for `Cc1ccc(CNC2CCc3c([nH]c4ccccc34)C2)cc1` (stereo not drawn), the negative logarithm of the IC50 (pIC50) was 5.39. In turn, `Cc1ccc(CNC2CCc3c([nH]c4ccc(C)cc34)C2)cc1` (stereo not drawn) showed a pIC50 of 5.54.

The term pIC50 denotes the IC50 on a negative log10 scale, so that one unit is a factor of ten. A high value points to a low IC50.
